From the EternaBench riboswitch data

Test system: MS2 coat protein
Assay: apparent Kd, MS2 coat protein; higher = weaker binding; RNA-MaP array; FMN 200 µM where present
In short: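 Each design was made on Illumina sequencing-chip clusters by stalled E. coli RNA polymerase and titrated with SNAP-549-labelled MS2 coat protein from 0.7 or 1.5 nM, doubling to 3 µM, in the absence and then the presence of constant ligand. The buffer was 100 mM Tris-HCl pH 7.5, 80 mM KCl, 4 mM MgCl2, BSA, DTT, yeast tRNA and Tween-20. The apparent Kd is the median of filtered per-cluster fits of binding curves, with green signal normalised to red-channel RNA signal and control-cluster median Fmax.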

[1] = designed as: ON switch for flavin mononucleotide, no ligand
[2] = ligand present: flavin mononucleotide, designed as: ON switch for flavin mononucleotide
[3] = designed as: OFF switch for flavin mononucleotide, no ligand
[4] = ligand present: flavin mononucleotide, designed as: OFF switch for flavin mononucleotide

Row | Sequence | apparent Kd [1] | apparent Kd [2] | apparent Kd [3] | apparent Kd [4]
1 | UUGGACGUCGUAGGAUAUGUAGGAUAUUUCUACAUGAGGAUCACCCAUGUUGACAUGGAAGAAGGACAGAAGGACGAUGUCCAU | 123 nM | 5.64 nM | – | –
2 | AGAUUUGUACAUGAGGAUCACCCAUGUUAAUAGGUGUUUGUCAGAAGGCAUUAAGAGAGAAUUAAUGAGGAUAUGAAGUUACAU | 42.3 nM | 21.7 nM | – | –
3 | GUCAUCUCGUGAGGAUAUACAACACUGCUUCGGCAGUGUAUUAAGAUCACAUGAGGAUCACCCAUGUAGAAGGCACGAGCUGAU | – | – | 15 nM | 214 nM
4 | UUAAAUCAUGUAGGAUAUGCAUGGCGAAGCUACGCAGAAGGACAUGAGGAUCACCCAUGUUCGAGCGUCUGAGUACAGAUGCAA | – | – | 19.1 nM | 59.8 nM
5 | UUAAAUCAUGUAGGAUAUGCAUGGCGAAGCUACGCAGAAGGACAUGAGGAUCACCCAUGUUAUAGCGUCCGAAUAAGGAUGCAA | – | – | 90.7 nM | 199 nM
6 | AAUUGACACGUAGGAUAUCGCUCUUAUUUAACACGAGAAGGACGUACAUGAGGAUCACCCAUGUUAAAUGGUGUAGAUUAGUUG | – | – | 153 nM | 481 nM
7 | GUUCAGUCAGGAUAUUUGUAACGCUCGGUAUCGAGUGGUAAGAAGAAGGGACAUGAGGAUCACCCAUGUCAGUA | – | – | 20.1 nM | 17.6 nM
8 | AUCAGCUCCUCAGGAUAUACAUCACUGCUUCGGCAGUGUAUUAAGAUCACAUGAGGAUCACCCAUGUAGAAGGGAGGAGCUGAU | – | – | 29.5 nM | 336 nM
9 | UGGUACUAGGGAGGAUAUGGGAAGAUACAUGAGGAUCACCCAUGUUUAAGAUUGCCGAGAGGCAACUAGAAGGCCCUAGUACCU | 1120 nM | 130 nM | – | –
10 | AAUUCACAUGAGGAUCACCCAUGUCAGGAUAUGGUUUCACGUUUUUCUUUUCUUGAGGCCAGAAGGGACAGCUA | – | – | 67.6 nM | 79.1 nM
11 | GCACAUGAUACAGGAUAUGUUUAGGAUUUUAUAUACAGUUAUUUUAUUUUGACAGAAGGGUAUACAUGAGGAUCACCCAUGUGC | – | – | 87.2 nM | 58.1 nM
12 | UGGUACUAGGGAGGAUAUGGUAAGAUACAUGAGGAUCACCCAUGUUUAAGAAUGCCGAGAGGCAACUAGAAGGCCCUAGUACCU | 6.47 nM | 5.04 nM | – | –
13 | CGCUACAUGAGGAUCACCCAUGUACUUACUUGCACGUGAACGAGAAGGCCACAGCAACACAGCGUGGAGGAUAUCGUGGUGCCU | 10.8 nM | 9.35 nM | – | –
14 | AGCAUGUGAGGAUAUGCAGUUGACCGGUACGCCCAGUCAGGGCAGAAGGCACAUGAGGAUCACCCAUGUGAUAG | – | – | 44.7 nM | 122 nM
15 | GCAACGCCUGACAUGAGGAUCACCCAUGUUAGAUUGUUAUGUCAGGAUAUUGUCGCGAAAUGUGAUGAGAAGGGAUAUGUUGCU | 480 nM | 48.8 nM | – | –
16 | AGCUACGUUUCGUAGCAGCUAGGUGAGGAUAUCCUUUACAUGAGGAUCACCCAUGUUUAGCCAUGGGAGAAGGCGCCUAGAAAG | 1090 nM | 113 nM | – | –
17 | AAAAAGCGAGGAUAUACAUAGCUAAGACAUGUAAGCGAAAAACAUGAGGAUCACCCAUGUAGAAGGCGCAAAAA | – | – | 17.7 nM | 18.2 nM
18 | AAUGUUUUCAUAGGAUAUUGACAUUUAUUUAUUCAAGAAGGAUGAUUACAUGAGGAUCACCCAUGUUAAAAUGGAUUAACUAGU | – | – | 54.4 nM | 162 nM
19 | UAACCUCGCGUCAGGAUAUGUGAGGACUGUGACGCACAGAAGGGACAUGAGGAUCACCCAUGUGAAAGAAAUAA | – | – | 26.8 nM | 82.5 nM
20 | UAAUUACCGAUCGGUUUGACUUAGCAGGAUAUACAUGAGGAUCACCCAUGUCAAGGGCGUGCCCGGUAGAAGGGUUGGGUUCAA | – | – | 35.1 nM | 54.9 nM
